PABP FP inh – PABP-poly(A) binding inhibition; P11940; 290,000 tested, 1% active; calls only at 35 µM; PABP-poly(A) RNA binding, fluorescence polarization; AID 2014;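 note: calls also rest on retests at 20 µM and on dose response follow-up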
Target sequence (P11940 whole entry, looked up): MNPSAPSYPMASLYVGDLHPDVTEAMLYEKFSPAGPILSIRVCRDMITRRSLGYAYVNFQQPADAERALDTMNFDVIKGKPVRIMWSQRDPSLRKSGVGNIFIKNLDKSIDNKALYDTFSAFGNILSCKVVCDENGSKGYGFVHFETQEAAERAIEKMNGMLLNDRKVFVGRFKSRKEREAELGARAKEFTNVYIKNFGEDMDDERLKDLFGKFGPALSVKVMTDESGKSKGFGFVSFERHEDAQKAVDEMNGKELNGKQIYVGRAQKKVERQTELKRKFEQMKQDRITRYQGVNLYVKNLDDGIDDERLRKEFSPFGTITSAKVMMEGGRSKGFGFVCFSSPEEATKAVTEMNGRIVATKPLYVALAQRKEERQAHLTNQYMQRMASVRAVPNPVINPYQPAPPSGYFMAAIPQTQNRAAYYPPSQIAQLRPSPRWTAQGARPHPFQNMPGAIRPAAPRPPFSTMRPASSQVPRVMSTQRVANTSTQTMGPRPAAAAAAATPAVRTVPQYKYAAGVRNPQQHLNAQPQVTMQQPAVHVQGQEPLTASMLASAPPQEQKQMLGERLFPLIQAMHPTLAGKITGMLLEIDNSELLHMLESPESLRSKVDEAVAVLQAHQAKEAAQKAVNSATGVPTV
UBC9 SUMO inh – inhibitors of human SUMOylation (UBC9); P63279; HTRF SUMOylation assay, SAE1/SAE2 + UBC9, in vitro; inhibition, % at 35 µM; 290,000 tested, 0.36% active; AID 2006; in the data active = inhibition above about 50%, passing the limit was not always enough; inconclusive = no clear call, values can overlap the other calls
eIF4H FP inh – inhibitors of RNA binding by human eIF4H | Q15056 | eIF4H fluorescence polarization binding assay | inhibition, % at 35 µM | 290,000 tested, 0.94% active;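 note: calls also rest on retests at 20 µM and on dose response follow-up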
MLLE-PAM2 inh – blocks PAM2 peptide binding to the PABP1 MLLE domain; GST-MLLE / FITC-PAM2 fluorescence polarization; P11940; inhibition, % at 20 µM; AID 588489; 360,000 tested, 0.36% active; in the data active = inhibition above about 35%, passing the limit was not always enough
eIF4E 4G PPI – eIF4E/eIF4G interaction inhibition in translation initiation; P63073+Q04637; TR-FRET eIF4E-eIF4GI(517-606) binding, 2 h; inhibition, % at 21.7 µM; 220,000 tested, 0.37% active; AID 782;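 active = inhibition above about 30%, limit read from the data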
HCV core dimer – blocks dimerization of HCV core protein. 300,000 tested, 0.33% active. inhibition, % at 5 µM. AID 1899. TR-FRET GST/Flag-core106 dimerization, 1536-well;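 active = inhibition above the mean of all tested compounds plus 3 SD, set per screening campaign, cut at about 45% in these data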
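test system = GST/Flag-tagged HCV core106 proteins | probe or stimulus = Eu donor and XL665 acceptor anti-tag antibodies | times = compound-protein-antibody incubation 4 h at 22.5 °C | signal = TR-FRET, excitation 340 nm, emission 617 and 671 nm | measure = percent inhibition of core106 dimerization signal | controls = wells lacking GST-core106 and wells with excess unlabelled core106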
Hits are given with their value. Most compounds without a hit are left out; they make up all but 1.8% or so of the library. Unless noted, the rule behind the calls is not given here.

How did COc1ccc(C(C(=O)NC2CCCC2)N(CCO)C(=O)Cn2nnc(-c3ccc(C)o3)n2)cc1OC (stereo not drawn) do in these assays?
PABP FP inh: inactive; UBC9 SUMO inh: inactive; eIF4H FP inh: inactive; MLLE-PAM2 inh: inactive; HCV core dimer: inactive

How did CCc1cc2c(=O)c(Oc3ccccc3F)c(C)oc2c(CN(C)C)c1O do in these assays?
PABP FP inh: inactive; UBC9 SUMO inh: 63.5; eIF4H FP inh: inactive; MLLE-PAM2 inh: inactive; eIF4E 4G PPI: inactive; HCV core dimer: inactive

How did CCNC(=O)C1(C)CCCN1C(=O)c1cc(OC)c(OC)c(OC)c1 (stereo not drawn) do in these assays?
MLLE-PAM2 inh: inactive

How did O=C(Nc1ccccc1N1CCOCC1)c1cccc(NS(=O)(=O)c2ccc(F)c(F)c2)c1 do in these assays?
PABP FP inh: inactive; UBC9 SUMO inh: inactive; eIF4H FP inh: inactive; MLLE-PAM2 inh: inactive; eIF4E 4G PPI: inactive; HCV core dimer: inactive

How did Cc1ccc(C(=O)NC(=S)Nc2ccc3[nH]c(=O)[nH]c3c2)c(C)c1 do in these assays?
PABP FP inh: inactive; UBC9 SUMO inh: inactive; eIF4H FP inh: inactive; MLLE-PAM2 inh: 37.6; eIF4E 4G PPI: inactive; HCV core dimer: inactive

What do the screens show for `Nc1ncnc2oc(-c3ccco3)c(-c3ccco3)c12`?
PABP FP inh: active; UBC9 SUMO inh: 78; eIF4H FP inh: 104; MLLE-PAM2 inh: inactive; eIF4E 4G PPI: inactive; HCV core dimer: 73

Results for CCc1c(C(C)S(=O)(=O)c2ccccc2)[nH]c(=O)n1CC (stereo not drawn) ?
PABP FP inh: inactive; UBC9 SUMO inh: inactive; eIF4H FP inh: inactive; MLLE-PAM2 inh: 40; eIF4E 4G PPI: inactive; HCV core dimer: inactive

How did CC(C)N(C(=O)Nc1ccc2nccnc2c1)C(C)C do in these assays?
PABP FP inh: inactive; UBC9 SUMO inh: 93.5; eIF4H FP inh: inactive; MLLE-PAM2 inh: inactive; eIF4E 4G PPI: inactive; HCV core dimer: inactive

What do the screens show for `Cc1ccc(-n2nnc3c(=O)n(CC(=O)N4CCOCC4)cnc32)cc1`?
PABP FP inh: inactive; UBC9 SUMO inh: inactive; eIF4H FP inh: inactive; MLLE-PAM2 inh: inactive; eIF4E 4G PPI: inactive; HCV core dimer: inactive

What do the screens show for `C=C(C)C(=O)Nc1cccc(C2=NOC3(C2)C[C@H](C(N)=O)N(C(=O)CC)C3)c1` (stereo partly drawn)?
PABP FP inh: inactive; UBC9 SUMO inh: inactive; eIF4H FP inh: 92; MLLE-PAM2 inh: inactive; eIF4E 4G PPI: inactive; HCV core dimer: inactive

What do the screens show for `O=C(N/N=C/c1ccco1)c1cc(-c2cccs2)[nH]n1`?
PABP FP inh: active; UBC9 SUMO inh: inactive; eIF4H FP inh: 60; MLLE-PAM2 inh: inactive; eIF4E 4G PPI: inactive; HCV core dimer: inactive

How did Cc1ccc(-n2c(C(C)n3nc(C)c([N+](=O)[O-])c3C)n[nH]c2=S)cc1 (stereo not drawn) do in these assays?
PABP FP inh: inactive; UBC9 SUMO inh: inactive; eIF4H FP inh: active; MLLE-PAM2 inh: inactive; eIF4E 4G PPI: inactive; HCV core dimer: inactive

Results for Cc1ccccc1NC(=O)CCS(=O)(=O)c1ccc(Br)s1 ?
PABP FP inh: inactive; UBC9 SUMO inh: inactive; eIF4H FP inh: 58; MLLE-PAM2 inh: inactive; HCV core dimer: inactive

Results for COc1ccccc1N=C1NC(=O)/C(=C/c2ccc(N(C)C)cc2)S1 ?
PABP FP inh: inconclusive; UBC9 SUMO inh: inactive; eIF4H FP inh: inconclusive; MLLE-PAM2 inh: inactive; HCV core dimer: inactive

What do the screens show for `Cc1ccc(NC(=S)Nc2ccc(F)cc2)cc1C`?
PABP FP inh: inactive; UBC9 SUMO inh: inactive; eIF4H FP inh: inactive; MLLE-PAM2 inh: inactive; HCV core dimer: inactive

Results for Nc1c(C(=O)Nc2ccccc2F)sc2nc(-c3ccco3)ccc12 ?
PABP FP inh: active; UBC9 SUMO inh: 57; eIF4H FP inh: 90; MLLE-PAM2 inh: inactive; eIF4E 4G PPI: inactive; HCV core dimer: 48

How did Cc1sc2ncnc(N/N=C/c3cccc(O)c3)c2c1C do in these assays?
PABP FP inh: inactive; UBC9 SUMO inh: inactive; eIF4H FP inh: inactive; MLLE-PAM2 inh: inactive; eIF4E 4G PPI: inactive; HCV core dimer: inactive

How did O=c1c2ccccc2oc2cc(NCCCN3CCOCC3)ccc12 do in these assays?
PABP FP inh: inactive; UBC9 SUMO inh: 54.6; eIF4H FP inh: inactive; MLLE-PAM2 inh: inactive; HCV core dimer: inactive
